KCNK3 block: human KCNK3 channel inhibitors, primary screen, CHO cells, FluxOR thallium flux, B-score; actives 0.84% (n = 340,000); FluxOR fluorescence; hits give low values; Potassium channel subfamily K member 3 (Homo sapiens), O14649; B-score at 10 µM;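 active = B-score under library mean minus 4 SD, starting fluorescence ratio at most library mean plus 5 SD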;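 note: more negative B-score means stronger inhibition of thallium flux through KCNK3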
KCNQ1 act: potentiators or activators of KCNQ1 channel, primary screen, cell-based, thallium flux, high-throughput. Potassium voltage-gated channel subfamily KQT member 1 (Homo sapiens), P51787. CHO-K1 KCNQ1, thallium flux FluxOR fluorescence; hits give high values. B-score at 10 µM. actives 0.35% (n = 310,000). AID 2648, 2010;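 active = fluorescence ratio B-score, a plate-corrected score, at least three library SD, with initial intensity B-score within 5 SD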
Target sequence (P51787 whole entry, looked up): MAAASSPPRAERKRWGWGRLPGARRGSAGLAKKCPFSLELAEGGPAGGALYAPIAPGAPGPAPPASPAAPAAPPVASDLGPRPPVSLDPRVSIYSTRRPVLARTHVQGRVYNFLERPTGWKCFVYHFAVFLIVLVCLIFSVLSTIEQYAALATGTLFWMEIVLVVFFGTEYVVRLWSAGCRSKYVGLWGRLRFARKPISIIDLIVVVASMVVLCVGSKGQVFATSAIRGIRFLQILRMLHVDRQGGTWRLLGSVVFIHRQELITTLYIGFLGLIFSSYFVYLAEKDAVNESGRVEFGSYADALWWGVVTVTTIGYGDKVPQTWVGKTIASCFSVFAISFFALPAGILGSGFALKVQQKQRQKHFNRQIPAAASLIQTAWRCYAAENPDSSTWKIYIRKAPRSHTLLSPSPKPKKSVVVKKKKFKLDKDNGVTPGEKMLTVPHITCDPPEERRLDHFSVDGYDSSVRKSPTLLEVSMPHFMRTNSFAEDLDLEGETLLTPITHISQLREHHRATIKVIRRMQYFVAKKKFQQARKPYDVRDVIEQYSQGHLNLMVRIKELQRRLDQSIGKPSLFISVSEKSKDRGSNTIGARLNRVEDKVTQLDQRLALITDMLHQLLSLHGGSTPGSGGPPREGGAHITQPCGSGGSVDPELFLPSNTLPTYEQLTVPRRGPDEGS
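Test system: CHO-K1 cells stably expressing KCNQ1 / Medium: assay buffer / Also added: depolarizing K+/Tl+ stimulus, K2SO4 and Tl2SO4 each 12.5 mM in 5x stock / Incubation: 90 min dye loading and 20 min compound exposure, both at room temperature / Signal: thallium influx via FluxOR fluorescence, kinetic imaging / Evaluation: B score of baseline-normalized fluorescence ratio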
Kir21 inh: inhibitors of mouse Kir2.1 inward-rectifier potassium channel | HEK293-Kir2.1, FluxOR thallium flux fluorescence; hits give low values | B-score at 10 µM | actives 0.85% (n = 310,000) | AID 1672, 2009;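 active = fluorescence ratio B-score at or below minus 3 SD of library scores, with starting-brightness B-score within 2 SD, cut at about -4.2 in these data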;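 note: channel flux triggered by added potassium and thallium sulfate stimulus; B-score of peak minus minimum fluorescence over baseline after thallium stimulus; more negative B-score means stronger Kir2.1 block with less thallium influx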
KCNK9 inh: KCNK9 potassium channel inhibitors, primary screen, HEK293 cells, thallium flux; Potassium channel subfamily K member 9 (Homo sapiens), Q9NPC2; FluxOR thallium flux fluorescence; hits give low values; B-score at 10 µM; actives 1.2% (n = 310,000); AID 488922, 2010;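 active = ratio B-score over 3 SD below the library mean, with starting fluorescence within 5 SD of its mean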;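 note: negative B-score means less thallium flux so channel inhibition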
hERG protect: hERG rescue from dofetilide block, primary screen, cell-based, CHO-hERG, FluxOR thallium flux, dofetilide IC70. Voltage-gated inwardly rectifying potassium channel KCNH2 (Homo sapiens), Q12809. dofetilide IC70 present. activation (rescue from dofetilide block), less the hit threshold, % at 10 µM. actives 0.51% (n = 310,000);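 active = activation above the mean of controls blocked by dofetilide plus 5 SD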;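 note: thallium influx through hERG after potassium depolarization seen as dye fluorescence rise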
KCNQ1 block: inhibitors of human KCNQ1 channel, primary screen, cell-based, thallium flux, high-throughput; Potassium voltage-gated channel subfamily KQT member 1 (Homo sapiens), P51787; CHO-K1 KCNQ1, FluxOR thallium flux fluorescence; hits give high values; B-score at 10 µM; actives 1.3% (n = 310,000); AID 2642, 2010;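 active = compounds whose thallium flux B-score, printed positive for inhibition, exceeds three library SD while starting fluorescence stays within three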;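 note: channel opened by potassium depolarization with thallium stimulus after 20 min compound exposure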
KCNK3 inh conf: retest of human KCNK3 channel inhibitors, confirmation, CHO cells, FluxOR thallium flux, triplicate | ratio percent of control, % at 10 µM | actives 99% (n = 2,400) | FluxOR fluorescence; 0% buffer, 100% carvedilol maximal block | shares compounds with KCNK3 block;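 active = ratio percent of control, averaged over triplicates, above buffer control mean plus 5 SD, cut at about 64% in these data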;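 note: ratio is the fluorescence rise from min to max over baseline after thallium stimulus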
KCNK3 uninduced: thallium flux inhibition in non-induced cells, primary screen, counter-screen for KCNK3 inhibitor project, cell-based, non-induced KCNK3 line, FluxOR thallium, triplicate | non-induced KCNK3 parental cells; hits give low values | thallium flux ratio (lower = more inhibition) at 10 µM | actives 40% (n = 2,400) | shares compounds with KCNK3 block;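 active = thallium flux ratio, averaged over three wells, more than 5 SD below the buffer control mean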;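 note: host cells are CHO cells without KCNK3 induction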
Of the large screens only hits and unclear results are named; the others gave an inactive call (follow-up assays come after a bar, where shown). In the library only some 3.7% were active in any assay of this set; here they are far more common.

Cc1ccc2[nH]cc(/C=C/c3cc[n+](C)cc3)c2c1	none
CCc1nn2c(NCCOC)cc(C)nc2c1-c1ccc(F)cc1	none
Cc1cc(C(=O)Cn2nnc3ccccc3c2=O)c(C)n1Cc1cccs1	KCNK3 block -9.1 | KCNK3 inh conf 111 | KCNK3 uninduced inactive
c1ccc(CNc2ncnc3scc(-c4cccs4)c23)nc1	KCNK3 block -11 | KCNK3 inh conf 118 | KCNK3 uninduced inactive
CCCN(CC(=O)Nc1ccccc1OC)C(=O)C1=COCCO1	none (no result: KCNQ1 act, Kir21 inh, KCNK9 inh, hERG protect, KCNQ1 block)
Cc1cc2oc(=O)cc(Cn3ccnc3)c2cc1Cl	none
O=C(NS(=O)(=O)Nc1ccc(Br)cn1)c1c[nH]c2ccccc12	none
COc1ccccc1C(=O)Nc1ccccc1SC(=O)c1ccccc1OC	KCNK3 block -9.41, KCNK9 inh -12.9 | KCNK3 inh conf 112.7 | KCNK3 uninduced inactive
O=C(CCc1nnc2ccc(NCc3ccccc3)nn12)NC1CCCC1	none
COc1ccc(-n2nc(C(=O)N(C)C)nc2-c2ccccc2)cc1	none
O=C(Nc1cccc(NC(=O)c2ccccc2)n1)c1ccccc1	KCNK3 block -10.3 | KCNK3 inh conf 97.0 | KCNK3 uninduced inactive
O=C(COc1ccc(Cl)cc1)Nc1nc(-c2cccs2)cs1	KCNK3 block -9.26 | KCNK3 inh conf 127.3 | KCNK3 uninduced 0.155
CC(Oc1ccc(F)cc1)C(=O)Nc1cc(S(=O)(=O)N2CCCCC2)ccc1N1CCOCC1 (stereo not drawn)	none
COc1ccc(NC(=O)c2ccc(-n3c(C)ccc3C)cc2)c(OC)c1	KCNK3 block -8.8 | KCNK3 inh conf 124 | KCNK3 uninduced inactive
O=C(c1ccccc1Br)N1CCC(c2nc3ccccc3s2)CC1	none
COc1ccccc1C/C(N)=N/OC(=O)COc1ccc(C)cc1	none
N#C/C(=C\c1ccc(N2CCOCC2)o1)c1ccccc1	KCNK3 block -9 | KCNK3 inh conf 144 | KCNK3 uninduced 0.081
N#Cc1nc(COc2ccccc2Cl)oc1N1CCCC1	none
Cc1nn(C(C)(C)C)c(OC(=O)C2CCCC2)c1S(=O)(=O)c1ccccc1	KCNK3 block -9.9 | KCNK3 inh conf 90 | KCNK3 uninduced inactive
Cc1cc(C)cc(NC(=O)c2cccc3c2C(=O)N(C2CCCCC2)C3)c1	KCNK3 block -9.3 | KCNK3 inh conf 107 | KCNK3 uninduced inactive
CCOC(=O)c1sc(NC(=O)CSc2n[nH]c(-c3ccncc3)n2)c(C#N)c1C	none
COc1ccc(/C=C2\COc3ccccc3C2=O)c(OC)c1	KCNK3 block -9.6 | KCNK3 inh conf 121 | KCNK3 uninduced inactive
CCOC(=O)c1cc2ccc3ccccc3c2s1	KCNK3 block -9.8 | KCNK3 inh conf 99 | KCNK3 uninduced inactive
CCOc1cccc(OCCOc2ccccc2[N+](=O)[O-])c1	KCNK3 block -8.7, KCNK9 inh -7.2 | KCNK3 inh conf 110 | KCNK3 uninduced inactive
O=C(CNC(=O)c1cccs1)Nc1ccc2c(c1)OCCO2	none
